According to ChEMBL document CHEMBL4130356, “Design, synthesis and 2D QSAR study of novel pyridine and quinolone hydrazone derivatives as potential antimicrobial and antitubercular agents” (Eur J Med Chem, 2017):
In brackets after ≈: the same amount, converted by molar mass. Activity calls are given as the source filed them. The calls are words filed in the database; no cut-off is given here.

Tests used:
Aspergillus fumigatus [1] = assay: Antimicrobial activity against Aspergillus fumigatus RCMB 02568 after 48 hrs by serial dilution method; type: functional; settings: RCMB 02568, 48 h
How it was run: (§1)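 Serial twofold dilution in microtiter plates starting from a 100 mmol stock in DMSO; final concentrations 125 down to 0.12 […]. Incubated at 28°C and read on a microplate reader after 48 h. Amphotericin B was the reference. Run in triplicate, with the average taken. MIC was the lowest concentration inhibiting growth.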

WI-38 = assay: Cytotoxicity against human WI38 cells assessed as reduction in cell viability after 24 hrs by crystal violet staining-based colorimetric method; settings: WI-38, 24 h
How it was run: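 WI-38 cells were grown in DMEM with 10% FBS at 37°C and 5% CO2, then seeded at 1×10^4 cells/well. Serial twofold dilutions were added, three wells per concentration. Viability was read by crystal violet stain, solubilised in 30% acetic acid, at 490 nm. Run in triplicate. IC50 was estimated from dose-response plots.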

Candida albicans [2] = assay: Antimicrobial activity against Candida albicans RCMB 05036 after 48 hrs by serial dilution method; type: functional; settings: RCMB 05036, 48 h; how it was run: as §1
Candida albicans [3] = assay: Antimicrobial activity against Candida albicans RCMB 05036 assessed as diameter of zone inhibition at 100 ug/ml after 48 hrs by agar well diffusion assay; type: functional; settings: for zone of inhibition at 100 µg/mL: RCMB 05036, 48 h, read-out: DIZ
How it was run: (§2)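 Agar well diffusion on malt agar plates seeded with the fungus, using 1 cm wells. Plates were held at 4°C for 1 h for diffusion, then incubated at 28°C. Inhibition zone diameters were measured at 48 h. Amphotericin B was the positive control. Run in triplicate, with the mean zone reported.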

Streptococcus pneumoniae [4] = assay: Antimicrobial activity against Streptococcus pneumoniae RCMB 010010 assessed as diameter of zone inhibition at 100 ug/ml after 24 hrs by agar well diffusion assay; type: functional; settings: RCMB 010010, 24 h, read-out: DIZ
How it was run: (§3)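 Agar well diffusion on nutrient agar plates seeded with the bacterium, using 1 cm wells. Plates were held at 4°C for 1 h for diffusion, then incubated at 37°C. Inhibition zone diameters were measured at 24 h. Ciprofloxacin was the positive control. Run in triplicate, with the mean zone reported.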

Staphylococcus aureus [5] = assay: Antimicrobial activity against Staphylococcus aureus RCMB 010028 assessed as diameter of zone inhibition at 100 ug/ml after 24 hrs by agar well diffusion assay; type: functional; settings: RCMB 010028, 24 h, read-out: DIZ; how it was run: as §3
[6] = Selectivity index, ratio of IC50 for human WI38 cells to MIC for Mycobacterium tuberculosis RCMB 010126 clinical isolate; type: toxicity; settings: read-out: Selectivity Index
How it was run: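 WI-38 human lung fibroblasts grown in DMEM with 10% FBS at 37°C and 5% CO2, seeded at 1×10^4 cells/well, and exposed to serial two-fold dilutions in triplicate. Viability read by crystal violet stain at 490 nm. IC50 taken from dose-response plots. Ratio uses this IC50 against the MABA MIC for M. tuberculosis.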

[7] = test system: Mycobacterium tuberculosis; assay: Antimycobacterial activity against Mycobacterium tuberculosis RCMB 010126 clinical isolate assessed as inhibition zone after 7 days by MABA; type: functional
How it was run: (§4)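 Inoculum from fresh LJ culture resuspended in 7H9-S broth with casitone, glycerol and OADC, adjusted to McFarland No. 1 and diluted 1:20. Serial two-fold compound dilutions in 7H9-S; isoniazid reference. Incubated 7 days at 37°C in air, then Alamar blue added and incubated overnight. Percent inhibition = 1 − (test well/growth-control mean) × 100; MIC = lowest concentration preventing blue-to-pink change.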

Escherichia coli [8] = assay: Antimicrobial activity against Escherichia coli RCMB 010052 after 24 hrs by serial dilution method; type: functional; settings: RCMB 010052, 24 h
How it was run: as §1, with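 “37°C” for “28°C”, “24” for “48”, “Ciprofloxacin” for “Amphotericin B”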

Staphylococcus aureus [9] = assay: Antimicrobial activity against Staphylococcus aureus RCMB 010028 after 24 hrs by serial dilution method; type: functional; settings: RCMB 010028, 24 h
How it was run: as §1, with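 “37°C” for “28°C”, “24” for “48”, “Ciprofloxacin” for “Amphotericin B”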

Aspergillus fumigatus [10] = assay: Antimicrobial activity against Aspergillus fumigatus RCMB 02568 assessed as diameter of zone inhibition at 100 ug/ml after 48 hrs by agar well diffusion assay; type: functional; settings: for zone of inhibition at 100 µg/mL: RCMB 02568, 48 h, read-out: DIZ; how it was run: as §2
[11] = test system: Mycobacterium tuberculosis; assay: Antimycobacterial activity against Mycobacterium tuberculosis RCMB 010126 clinical isolate after 7 days by MABA; type: functional; how it was run: as §4
Pseudomonas aeruginosa [12] = settings: RCMB 010043, 100 ug/ml
Escherichia coli [13] = assay: Antimicrobial activity against Escherichia coli RCMB 010052 assessed as diameter of zone inhibition at 100 ug/ml after 24 hrs by agar well diffusion assay; type: functional; settings: for zone of inhibition at 100 µg/mL: RCMB 010052, 24 h, read-out: DIZ; how it was run: as §3
Streptococcus pneumoniae [14] = assay: Antimicrobial activity against Streptococcus pneumoniae RCMB 010010 after 24 hrs by serial dilution method; type: functional; settings: RCMB 010010, 24 h
How it was run: as §1, with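 “37°C” for “28°C”, “24” for “48”, “Ciprofloxacin” for “Amphotericin B”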

Pseudomonas aeruginosa [15] = settings: RCMB 010043
Escherichia coli [16] = assay: Potency index, ratio of ciprofloxacin MIC to test compound MIC for Escherichia coli RCMB 010052; type: functional
[17] = Mycobacterium tuberculosis, RCMB 010126, 168 h

Row | Compound | MIC (Aspergillus fumigatus [1]) [µg/mL] | IC50 (WI-38) [µg/mL] | MIC (Candida albicans [2]) [µg/mL] | zone of inhibition at 100 µg/mL (Candida albicans [3]) [mm] | zone of inhibition at 100 µg/mL (Streptococcus pneumoniae [4]) [mm] | zone of inhibition at 100 µg/mL (Staphylococcus aureus [5]) [mm] | selectivity ratio [6] | inhibition zone (IZ) [7] | MIC (Escherichia coli [8]) [µg/mL] | MIC (Staphylococcus aureus [9]) [µg/mL] | zone of inhibition at 100 µg/mL (Aspergillus fumigatus [10]) [mm] | MIC [11, 17] [µg/mL] | DIZ (Pseudomonas aeruginosa [12]) | zone of inhibition at 100 µg/mL (Escherichia coli [13]) [mm] | MIC (Streptococcus pneumoniae [14]) [µg/mL] | MIC (Pseudomonas aeruginosa [15]) | further results
1 | COc1ccc(/C=N/NC(=O)c2ccc(-c3cccc(Cl)c3)nc2C)cc1OC | 3.9 (≈ 9.52 µM) | 168 (≈ 410 µM) | 15.6 (≈ 38.1 µM) | 17.2 | 19.6 | 17.9 | 215 | 73.58 mm | 1.95 (≈ 4.76 µM) | 7.81 (≈ 19.1 µM) | 19.3 | 0.78 (≈ 1.9 µM) | inactive | 21.6 | 3.9 (≈ 9.52 µM) | inactive | -logMIC [11]: 0.1079
2 | O=C(N/N=C/c1ccc(Cl)cc1Cl)c1c[nH]c2cc(Cl)ccc2c1=O | 3.9 (≈ 9.88 µM) |  | 3.9 (≈ 9.88 µM) | 19.6 | 22.1 | 20.6 |  | inactive | 0.49 (≈ 1.24 µM) | 1.95 (≈ 4.94 µM) | 20.3 |  | inactive | 24.3 | 0.98 (≈ 2.48 µM) | inactive | Ratio (Escherichia coli [16]): 2; MIC [11]: inactive
3 | Cc1nc(-c2ccc(Cl)cc2)ccc1C(=O)N/N=C/c1ccc(O)cc1 | 3.9 (≈ 10.7 µM) | 500 (≈ 1370 µM) | 15.6 (≈ 42.7 µM) | 17.3 | 20.3 | 18.3 | 160 | 53.21 mm | 3.9 (≈ 10.7 µM) | 7.81 (≈ 21.3 µM) | 19.3 | 3.12 (≈ 8.53 µM) | inactive | 19.2 | 3.9 (≈ 10.7 µM) | inactive | 
4 | Cc1ccc(/C=N/NC(=O)c2ccc(-c3cccc(Cl)c3)nc2C)cc1 |  | 500 (≈ 1370 µM) |  |  | 13.6 | 12.6 | 321 | 61.24 mm |  |  |  | 1.56 (≈ 4.29 µM) | inactive |  |  |  | diameter of the inhibition zone (DIZ) (Candida albicans [3]): inactive; diameter of the inhibition zone (DIZ) (Aspergillus fumigatus [10]): inactive; diameter of the inhibition zone (DIZ) (Escherichia coli [13]): inactive
5 | O=C(N/N=C/c1ccc(F)cc1)c1c[nH]c2ccc(Cl)cc2c1=O | 15.6 (≈ 45.5 µM) |  | 31.2 (≈ 90.9 µM) | 10.3 | 12.4 | 10.6 |  | inactive | 62.5 (≈ 182 µM) | 31.2 (≈ 90.9 µM) | 11.3 |  | inactive | 12.7 | 15.6 (≈ 45.5 µM) | inactive | MIC [11]: inactive
6 | Cc1nc(-c2cccc(Cl)c2)ccc1C(=O)N/N=C/c1ccc(Cl)cc1 | 1.95 (≈ 5.07 µM) |  | 3.9 (≈ 10.1 µM) | 17.9 | 21.3 | 19.6 |  | 43.25 mm | 0.49 (≈ 1.28 µM) | 1.95 (≈ 5.07 µM) | 20.3 | 6.24 (≈ 16.2 µM) | inactive | 23.7 | 1.95 (≈ 5.07 µM) | inactive | Ratio (Escherichia coli [16]): 2
7 | COc1cccc(/C=N/NC(=O)c2ccc(-c3ccc(Cl)cc3)nc2C)c1O | 1.95 (≈ 4.93 µM) | 500 (≈ 1260 µM) | 3.9 (≈ 9.85 µM) | 20.3 | 22.3 | 20.5 | 1280 | 80.63 mm | 1.95 (≈ 4.93 µM) | 1.95 (≈ 4.93 µM) | 21.3 | 0.39 (≈ 0.985 µM) | inactive | 21.5 | 0.98 (≈ 2.48 µM) | inactive | 
